A selection: hits, their analogues and other compounds. The true share with any hit is near 3.5%.
Cneo AK release = Cryptococcus neoformans lysis via adenylate kinase release; lysis activity, % at 15 µM; C. neoformans lysis, adenylate kinase release luminescence, 4 h; normalised: neutral wells 0, clomiphene wells 100; hit rate 0.2% among 360,000;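 active = mean lysis activity across replicates of at least 80%, whatever share of replicates individually reach that level; inactive = mean lysis activity below 80%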
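read-out = cell lysis signal | test system = log-phase Cryptococcus neoformans yeast cells | input = cells at 5 × 10^6 per mL | medium = fresh YPD growth medium | signal = luminescent adenylate kinase detection reagent | timing = 4 h at 37 °C static, read 1 h later | dosing = single dose | controls = Clomiphene as positive lysis control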
PGC1a acetyl inh = lowers PGC1a acetylation signal in U2OS cells; inhibition, % at 15.6 µM; hit rate 0.17% among 350,000; AlphaScreen anti-acetyl-lysine; with virally co-expressed GCN5 acetyltransferase;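 active = every replicate shows inhibition of at least 40%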
HIV Env fusion = blocks HIV Env-driven cell-cell fusion | hit rate 1.1% among 360,000 | inhibition, % at 12.3 µM | HeLa-JRFL Env/CEM21 cell fusion, luciferase | AID 651610;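 active = mean replicate inhibition score of at least 50 and every replicate individually at or above 50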
ERAP1 inh = blocks human ERAP1 aminopeptidase activity | recombinant ERAP1, Leu-AMC fluorescence, 60 min | hit rate 0.15% among 340,000 | inhibition, % at 10.7 µM | AID 652197;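 active = mean replicate inhibition of at least 30%, or all replicates individually reaching that 30% level; inactive = mean below 30% and not every replicate reaching it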
FGF22 binding-1 = binders of recombinant human FGF22 by thermal shift; Q9HCT0; SYPRO orange fluorescence; percent of sucrose octasulfate shift, DMSO zero; activity (Tm shift, normalised), % at 9.99 µM; hit rate 1.5% among 340,000; AID 651658;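 active = mean Tm shift, scaled 0 neutral to 100 positive control, at about 1.3% or above, every replicate too, limit read from the data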
Target sequence (Q9HCT0 whole entry, looked up): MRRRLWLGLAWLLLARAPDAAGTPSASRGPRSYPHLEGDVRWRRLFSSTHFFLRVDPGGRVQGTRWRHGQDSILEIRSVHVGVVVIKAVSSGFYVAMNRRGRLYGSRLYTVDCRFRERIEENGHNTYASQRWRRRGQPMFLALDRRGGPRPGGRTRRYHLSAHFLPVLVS
rRNA inh HTS = selective bacterial rRNA inhibition in E. coli | hit rate 1.6% among 350,000 | E. coli WT GFP vs humanized-ribosome RFP mutants, fluorescence, 24 h; active compounds read low; DMSO median 0, no signal -100 | GFP signal change (wild-type ribosome), % (concentration not given with the values);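 active = significant combined selectivity score with lowered wild-type GFP, culture density cut under 30%, mutant RFP and density less affected; inactive = any of these conditions unmet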
FGF22 binding-2 = binds human FGF22 shifting its melting temperature; shares compounds with FGF22 binding-1; recombinant FGF22 thermal shift, SYPRO orange fluorescence; thermal shift activity, °C (ΔTm) at 38 µM; hit rate 2% among 1,000;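 active = fitted rise in melting shift crosses a set limit at or below the top valid dose tested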
FGF22 TSA = binds human FGF22 shifting its melting temperature; shares compounds with FGF22 binding-1; Thermal shift assay, SYPRO orange, melting temperature shift; Tm shift (activity), % at 38 µM; 50 tested, under 10 active;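 active = compounds whose fitted dose curve of melting temperature shift rises past a set threshold within the tested doses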
TSA no protein = counter-screen for FGF22 binders: compound-only thermal shift, no protein; compound-only SYPRO orange thermal shift counter-screen; hit rate 2% among 1,000; shares compounds with FGF22 binding-1; AC50, µM (highest dose often 38 µM); AID 743019;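 active = rising signal whose fitted curve reaches the 0.54 level within the top valid dose, showing a melting point, actives reach about 13 µM in these data; inactive = the rest, including activity in the opposite direction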; also: value is where the raw curve crosses a fixed level and not half-maximal
Numbers stand for hits; – = inactive; · = no result shown.

SMILES	Cneo AK release	PGC1a acetyl inh	HIV Env fusion	ERAP1 inh	FGF22 binding-1	rRNA inh HTS	FGF22 binding-2	TSA no protein	others
Nc1ccn([C@@H]2O[C@H](C(=O)NCCc3ccc(F)cc3)[C@@H](O)[C@H]2O)c(=O)n1	–	–	–	–	–	–	·	·
O=C(C[C@H]1CC[C@@H]2[C@H](COC[C@H](O)CN2S(=O)(=O)c2cccc(F)c2)O1)Nc1ccccc1	–	–	·	–	2.0	–	–	–
Cc1ccc(S(=O)(=O)N2C[C@H](O)COC[C@H]3O[C@H](CC(=O)NCc4ccc(Cl)c(Cl)c4)CC[C@@H]32)cc1	–	–	·	–	1.4	–	–	–	FGF22 TSA=–
O=C(C[C@H]1CC[C@@H]2[C@H](COC[C@H](O)CN2S(=O)(=O)c2cccc(F)c2)O1)Nc1ccc(-c2ccccc2)cc1	–	–	·	–	–	–	·	·
Cc1nc([N+](=O)[O-])c(Br)n1CC(=O)c1ccc(Cl)cc1	·	–	·	·	·	·	·	·
CCOC(=O)c1noc(C)c1C(=O)Nc1cccc(F)c1	–	–	·	·	·	·	·	·
Cc1noc(NC(=O)c2cccc(Cl)c2Cl)c1C#N	·	–	–	–	1.3	–	–	–
Cc1ccccc1OCc1nnc(SCc2nc3ccccc3c(=O)[nH]2)n1C	·	–	–	–	–	–	·	·
CN1CCc2c(sc(NC(=O)c3ccc(S(=O)(=O)N4CCCCCC4)cc3)c2C(N)=O)C1	–	·	·	·	·	·	·	·
Cc1ccc(C2C(=O)N(C3CCCC3)CC(=O)N2C2CCCCC2)cc1 (stereo unspecified)	–	–	–	·	·	·	·	·
Cc1ccc(S(=O)(=O)NCCSc2nnnn2-c2ccccc2)cc1	–	–	·	–	35	–	–	–
O=C(O)C1CSC2(CCN(Cc3ccccc3)CC2)N1 (stereo unspecified)	–	–	·	–	39	–	–	–
C[C@@H]1CN([C@@H](C)CO)C(=O)c2cccc(NC(=O)C3CC3)c2O[C@H]1CN(C)Cc1ccncc1	–	·	–	–	1.2	–	–	–
O=C(CCc1ccccc1)c1c(O)cc(O)cc1O	–	–	·	·	21	·	–	–
O=S(=O)(c1cccc2cccnc12)N1CCN(Cc2ccccc2)CC1	·	–	–	–	1.4	–	–	–
COC(=O)Cc1n[nH]c(=O)c2ccccc12	–	–	·	–	12	–	–	–
COc1cccc(NC(=O)N(C)C[C@H]2OCc3ccccc3-c3c(n(C)c4ccccc34)C(=O)N([C@H](C)CO)C[C@H]2C)c1	·	–	–	–	–	–	·	·
O=C(COC(=O)c1ccccc1OCc1ccccc1Cl)NC1CCS(=O)(=O)C1 (stereo unspecified)	–	–	·	–	–	–	·	·
O=S(=O)(c1ccccc1)N1CCCCN2[C@H](CO)[C@@H](c3ccc(C#Cc4cccnc4)cc3)[C@H]2C1	–	–	·	–	–	·	·	·
CCC(=O)N/C=C/n1cnc2cc(C(F)(F)F)ccc21	–	–	–	·	·	·	·	·
CSc1ncccc1C(=O)Nc1ccc(S(=O)(=O)N2CCCC2)cc1	–	–	·	–	1.6	–	–	–
Cc1noc(C)c1NC(=O)Nc1ccc2c(c1)C(=O)N(C)[C@H]1CC[C@H](CC(=O)N[C@@H]3CCN(Cc4ccccc4)C3)O[C@@H]1CO2	–	–	–	–	1.8	–	–	–
CCCCn1c(N)c(Sc2ccc([N+](=O)[O-])cc2)c(=O)[nH]c1=O	–	–	–	–	–	–	·	·
CC(=O)c1ccc(NC(=O)Nc2cccnc2)cc1	–	·	·	–	1.4	–	–	–	FGF22 TSA=–
Cc1ccc(S(=O)(=O)N2CCN(C(=O)COC(=O)c3nc(Cl)ccc3Cl)CC2)c(C)c1	–	–	·	–	–	–	·	·
SMILES	Cneo AK release	PGC1a acetyl inh	HIV Env fusion	ERAP1 inh	FGF22 binding-1	rRNA inh HTS	FGF22 binding-2	TSA no protein	others
O=C(C[C@H]1CC[C@H]2[C@@H](COC[C@@H](O)CN2S(=O)(=O)c2cccc(F)c2)O1)Nc1ccc(-c2ccccc2)cc1	–	–	·	–	3.3	–	–	–
O=C(O)c1cccc(-n2cc(-c3cccc(C(F)(F)F)c3)cn2)c1	·	·	–	–	1.6	–	–	–
O=C(CSCc1ccccc1Cl)N/N=C/c1ccco1	·	·	–	–	–	–	·	·
O=C(C1CCOCC1)N1CC2(C1)[C@@H](c1ccccc1)[C@@H](CO)N2Cc1ccccc1F	·	–	·	–	1.5	–	–	–
OC[C@H]1O[C@H](OCc2ccccc2)[C@H](O[C@@H]2OC[C@@H](O)[C@H](O)[C@H]2O)[C@@H](O)[C@@H]1O	–	–	·	–	–	–	·	·
Cc1cc(S(=O)(=O)NCc2cccnc2)ccc1F	–	·	–	–	–	–	·	·
O=S(=O)(Nc1nnc(C(F)(F)F)s1)c1ccc(Cl)cc1	–	–	–	–	2.6	–	·	–	FGF22 TSA=–
COc1ccc(C2Nc3ccccc3C(=O)N2Cc2ccccc2)cc1 (stereo unspecified)	–	·	–	–	–	–	·	·
COCC(=O)Nc1ccc(Br)c(C)c1	–	–	–	–	–	–	·	·
O=C(N/N=C/c1ccncc1)c1cccc(NC(=O)c2ccc(Cl)cc2)c1	·	·	–	–	2.4	–	–	–
O=[N+]([O-])c1ccc(Nc2ccccc2)nc1	·	·	–	–	1.4	–	–	–
CS(=O)(=O)Nc1cccc2cccnc12	–	–	·	·	·	·	·	·
O=C(O)/C=C/c1cccc(NC(=O)Nc2ccc([N+](=O)[O-])cc2)c1	–	–	–	–	1.6	–	–	–
O=C(C[C@@H]1CC[C@H]2[C@@H](COC[C@@H](O)CN2Cc2cccc(C(F)(F)F)c2)O1)NCc1ccncc1	–	–	·	–	14	–	–	–
COc1ccc(NC(=O)COc2nsnc2N2CCOCC2)cc1	·	·	–	·	·	·	·	·
C=C(C)Cn1c(SCCN2CCOCC2)nc2c1c(=O)[nH]c(=O)n2C	–	–	–	·	·	·	·	·
O=C(c1ccccc1)N1CC2(C1)[C@H](c1ccccc1)[C@H](CO)N2Cc1cc(F)ccc1F	·	–	·	–	1.3	–	–	–
CCNC(=O)Nc1ccc2c(c1)C(=O)N(C)[C@H]1CC[C@H](CC(=O)NCc3ccc(F)cc3)O[C@H]1CO2	–	–	–	–	28	–	–	–

Screening results from PubChem BioAssay.
